Reference: ChEMBL document CHEMBL1126874, “Synthesis of structural analogs of leukotriene B4 and their receptor binding activity” (J Med Chem, 1993)

Key:
[1] = Agonist-induced calcium mobilization using human polymorphonuclear leukocytes; set-up: concentration or dose not given beside the values
[2] = target: Leukotriene B4 receptor 1 (Homo sapiens, UniProt Q15722); assay: Inhibition of [3H]- LTB4 binding on human whole cells
Procedure, shortened: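 Intact DMSO-differentiated (1.3%, 3-4 days) human U-937 cells, or isolated human peripheral blood PMNs, 10⁶ cells, incubated in HBSS with 0.1% ovalbumin, 0.2 nM [³H]LTB₄ and compound (0.1 nM-10 μM, 5-8 concentrations in duplicate) for 20 min at 0 °C. Nonspecific binding measured with 1 μM unlabeled LTB₄. Filtration, scintillation counting. Ki from IC50 by Cheng-Prusoff; mean of ≥2 assays.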

Leukotriene B4 receptor 1, sequence (Q15722 whole entry): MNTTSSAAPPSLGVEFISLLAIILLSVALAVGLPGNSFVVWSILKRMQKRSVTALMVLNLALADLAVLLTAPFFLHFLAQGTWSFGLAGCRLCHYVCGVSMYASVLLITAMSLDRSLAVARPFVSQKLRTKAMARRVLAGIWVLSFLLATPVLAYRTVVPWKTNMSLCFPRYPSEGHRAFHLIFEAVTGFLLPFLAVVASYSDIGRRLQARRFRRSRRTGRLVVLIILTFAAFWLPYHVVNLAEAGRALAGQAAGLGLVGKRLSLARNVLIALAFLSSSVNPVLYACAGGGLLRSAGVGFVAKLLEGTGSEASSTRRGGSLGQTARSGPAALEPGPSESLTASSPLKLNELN

| Ki [2] | Compound | Agonist activity % [1] |
| --- | --- | --- |
| 60 nM | CCCCCCCCC(O)CCc1cccc(CC(O)c2cccc(C(=O)[O-])c2)n1.[Li+] (centres undefined) | 84% |
|  | CCCCCCCCC(O)/C=C/c1cccc(CC(O)c2cccc(C(=O)[O-])c2)n1.[Li+] (centres undefined) | 86% |
| 3 nM | CCCCOc1cccc(C(O)/C=C/c2cccc(CC(O)c3cccc(C(=O)[O-])c3)n2)c1.[Li+] (centres undefined) | 56% |
| 900 nM | CCCCCCCCC(O)c1ccc2ccc(CC(O)CCCC(=O)O)nc2c1 (centres undefined) | 63% |
| 9000 nM | CCCCCCCCC(O)c1ccc2ccc(CSc3cccc(C(=O)[O-])c3)cc2c1.[Li+] (centres undefined) | 23% |
| 140 nM | CCCCCCCCC(O)c1ccc2ccc(C[S+]([O-])c3cccc(C(=O)O)c3)nc2c1 (centres undefined) | 98% |
| 100 nM | CCCCCCCCC(O)c1ccc2ccc(CCc3cccc(C(=O)[O-])c3)nc2c1.[Li+] (centres undefined) | 66% |
| 600 nM | CCCCCCCCC(O)c1ccc2ccc(CSc3cccc(C(=O)O)c3)nc2c1 (centres undefined) | 85% |
| 1000 nM | CCCCOc1cccc(C(O)CCc2cccc(CC(O)c3cccc(C(=O)[O-])c3)n2)c1.[Li+] (centres undefined) | 4% |
| 500 nM | CCCCCCCCC(O)c1ccc2ccc(C[S+]([O-])c3cccc(C(=O)[O-])c3)cc2c1.[Li+] (centres undefined) | 56% |
| 700 nM | CCCCC/C=C\C[C@H](O)/C=C/c1cccc(C[C@H](O)CCCCO)n1 | 100% |
| 50 nM | CCCCCCCC[C@@H](O)c1ccc2ccc(CCc3cccc(C(=O)[O-])c3)nc2c1.[Li+] | 56% |
| 10 nM | CCCCCCCCC(O)c1ccc2ccc(CC(O)c3cccc(C(=O)[O-])c3)nc2c1.[Li+] (centres undefined) | 74% |
| 2800 nM | CCCCCCCCC(O)c1ccc2ccc(CCCCCC(=O)O)nc2c1 (centres undefined) | 58% |
| 1400 nM | CCCCCCCCC(O)c1ccc2ccc(/C=C/CCCC(=O)O)nc2c1 (centres undefined) | 45% |
